Active and inactive are the calls of the source. The rule behind the calls is not given here.
Key:
Assay type in all cases: functional, cell-based
[1] = (§1) Antiproliferative activity against human HCT15/CL02 cells after 48 hrs by sulforhodamine B assay; conditions: HCT-15, 48 h
In short: (§2)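 Cells kept in RPMI1640 with 5% FBS at 37 °C, 5% CO2. HCT15/CL02 is a line derived from HCT15 by stepwise doxorubicin exposure. Cells seeded and left 24 h to attach, then exposed continuously for 48 h to serially diluted saponins. Fixed with cold 10% TCA, 1 h at 4 °C, stained with 0.4% SRB, dye solubilized in 10 mM Tris (pH 10.5), absorbance at 520 nm. Each run in triplicate; IC50 by nonlinear regression, mean ± SD of three independent experiments.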

[2] = (§3) Antiproliferative activity against human MESSA cells after 48 hrs by sulforhodamine B assay; conditions: MES-SA; in short: as §2
[3] = (§4) Antiproliferative activity against human MESSA/DX5 cells after 48 hrs by sulforhodamine B assay; conditions: MES-SA/Dx5, 48 h; in short: as §2
HCT-15 [4] = assay: Antiproliferative activity against human HCT15 cells after 48 hrs by sulforhodamine B assay; conditions: for IC50: HCT-15, 48 h; in short: as §2
HCT-15 [5] = assay: as §1; in short: as §2
MES-SA = assay: as §3; in short: as §2
MES-SA/Dx5 = assay: as §4; in short: as §2

Row | IC50 (HCT-15 [4]) [µM] | SMILES | IC50 [1] [µM] | IC50 [2] [µM] | IC50 [3] [µM] | Activity (HCT-15 [5]) | Activity (MES-SA) | Activity (MES-SA/Dx5) | Activity (HCT-15 [4])
1 | 3.4 | CC(=O)O[C@H]1[C@H](O[C@H]2[C@H](OC(=O)[C@]34CCC(C)(C)C[C@H]3C3=CC[C@@H]5[C@@]6(C)C[C@H](O)[C@H](O[C@@H]7O[C@H](CO)[C@@H](O)[C@H](O)[C@H]7O)C(CO)(CO)[C@@H]6CC[C@@]5(C)[C@]3(C)C[C@H]4O)OC[C@H](O)[C@@H]2O)O[C@@H](C)[C@H](O[C@@H]2OC[C@@H](O)[C@H](O[C@@H]3OC[C@](O)(CO)[C@H]3O)[C@H]2O)[C@H]1O [3'O-ACETYLPLATYCODIN D] | 4.1 | 2.3 | 2.2 |  |  |  | 
2 | 6.7 | CC(=O)O[C@H]1[C@@H](O)[C@H](O[C@H]2[C@H](OC(=O)[C@]34CCC(C)(C)C[C@H]3C3=CC[C@@H]5[C@@]6(C)C[C@H](O)[C@H](O[C@@H]7O[C@H](CO)[C@@H](O)[C@H](O)[C@H]7O)[C@@](C)(CO)[C@@H]6CC[C@@]5(C)[C@]3(C)C[C@H]4O)OC[C@H](O)[C@@H]2O)O[C@@H](C)[C@@H]1O[C@@H]1OC[C@@H](O)[C@H](O[C@@H]2OC[C@](O)(CO)[C@H]2O)[C@H]1O | > 10 | 3.6 | 4.2 |  |  |  | 
3 | 8.5 | C[C@@H]1O[C@@H](O[C@H]2[C@H](OC(=O)[C@]34CCC(C)(C)C[C@H]3C3=CC[C@@H]5[C@@]6(C)C[C@H](O)[C@H](O[C@@H]7O[C@H](CO)[C@@H](O)[C@H](O)[C@H]7O)[C@@](C)(CO)[C@@H]6CC[C@@]5(C)[C@]3(C)C[C@H]4O)OC[C@H](O)[C@@H]2O)[C@H](O)[C@H](O)[C@H]1O[C@@H]1OC[C@@H](O)[C@H](O[C@@H]2OC[C@](O)(CO)[C@H]2O)[C@H]1O [POLYGALACIN D] | > 10 | 5 | 7.7 |  |  |  | 
4 | > 10 | CC(=O)O[C@H]1[C@H](O[C@H]2[C@H](OC(=O)[C@]34CCC(C)(C)C[C@H]3C3=CC[C@@H]5[C@@]6(C)C[C@H](O)[C@H](O[C@@H]7O[C@H](CO)[C@@H](O)[C@H](O)[C@H]7O)[C@@](C)(CO)[C@@H]6CC[C@@]5(C)[C@]3(C)C[C@H]4O)OC[C@H](O)[C@@H]2O)O[C@@H](C)[C@H](O[C@@H]2OC[C@@H](O)[C@H](O[C@@H]3OC[C@](O)(CO)[C@H]3O)[C@H]2O)[C@H]1O | > 10 | 6.3 | 6.2 |  |  |  | 
5 | 3.4 | CC(=O)O[C@H]1[C@@H](O)[C@H](O[C@H]2[C@H](OC(=O)[C@]34CCC(C)(C)C[C@H]3C3=CC[C@@H]5[C@@]6(C)C[C@H](O)[C@H](O[C@@H]7O[C@H](CO)[C@@H](O)[C@H](O)[C@H]7O)C(CO)(CO)[C@@H]6CC[C@@]5(C)[C@]3(C)C[C@H]4O)OC[C@H](O)[C@@H]2O)O[C@@H](C)[C@@H]1O[C@@H]1OC[C@@H](O)[C@H](O[C@@H]2OC[C@](O)(CO)[C@H]2O)[C@H]1O | 4.2 | 2.3 | 2.2 |  |  |  | 
6 | 3.6 | CC(=O)O[C@H]1[C@H](O[C@H]2[C@H](OC(=O)[C@]34CCC(C)(C)C[C@H]3C3=CC[C@@H]5[C@@]6(C)C[C@H](O)[C@H](O[C@@H]7O[C@H](CO)[C@@H](O)[C@H](O[C@@H]8O[C@H](CO)[C@@H](O)[C@H](O)[C@H]8O)[C@H]7O)[C@@](C)(CO)[C@@H]6CC[C@@]5(C)[C@]3(C)C[C@H]4O)OC[C@H](O)[C@@H]2O)O[C@@H](C)[C@H](O[C@@H]2OC[C@@H](O)[C@H](O[C@@H]3OC[C@](O)(CO)[C@H]3O)[C@H]2O)[C@H]1O | 5.8 | 3.3 | 3.4 |  |  |  | 

The next lines start with the compound.

Row | SMILES | IC50 (HCT-15 [4]) [µM] | IC50 [1] [µM] | IC50 [2] [µM] | IC50 [3] [µM] | Activity (HCT-15 [5]) | Activity (MES-SA) | Activity (MES-SA/Dx5) | Activity (HCT-15 [4])
7 | CC(=O)O[C@H]1[C@@H](O)[C@H](O[C@H]2[C@H](OC(=O)[C@]34CCC(C)(C)C[C@H]3C3=CC[C@@H]5[C@@]6(C)C[C@H](O)[C@H](O[C@@H]7O[C@H](CO)[C@@H](O)[C@H](O[C@@H]8O[C@H](CO)[C@@H](O)[C@H](O)[C@H]8O)[C@H]7O)[C@@](C)(CO)[C@@H]6CC[C@@]5(C)[C@]3(C)C[C@H]4O)OC[C@H](O)[C@@H]2O)O[C@@H](C)[C@@H]1O[C@@H]1OC[C@@H](O)[C@H](O[C@@H]2OC[C@](O)(CO)[C@H]2O)[C@H]1O [2'OACETYLPOLYGALACIN D2] | 3.6 | 5.9 | 3.4 | 3.4 |  |  |  | 
8 | C[C@@H]1O[C@@H](O[C@H]2[C@H](OC(=O)[C@]34CCC(C)(C)C[C@H]3C3=CC[C@@H]5[C@@]6(C)C[C@H](O)[C@H](O[C@@H]7O[C@H](CO)[C@@H](O)[C@H](O[C@@H]8O[C@H](CO)[C@@H](O)[C@H](O)[C@H]8O)[C@H]7O)[C@@](C)(CO)[C@@H]6CC[C@@]5(C)[C@]3(C)C[C@H]4O)OC[C@H](O)[C@@H]2O)[C@H](O)[C@H](O)[C@H]1O[C@@H]1OC[C@@H](O)[C@H](O[C@@H]2OC[C@](O)(CO)[C@H]2O)[C@H]1O [POLYGALACIN D2] | 3.8 | 5.8 | 2.6 | 3.4 |  |  |  | 
9 | C[C@@H]1O[C@@H](O[C@H]2[C@H](OC(=O)[C@]34CCC(C)(C)C[C@H]3C3=CC[C@@H]5[C@@]6(C)C[C@H](O)[C@H](O[C@@H]7O[C@H](CO)[C@@H](O)[C@H](O[C@@H]8O[C@H](CO)[C@@H](O)[C@H](O)[C@H]8O)[C@H]7O)C(CO)(CO)[C@@H]6CC[C@@]5(C)[C@]3(C)C[C@H]4O)OC[C@H](O)[C@@H]2O)[C@H](O)[C@H](O)[C@H]1O[C@@H]1OC[C@@H](O)[C@H](O[C@@H]2OC[C@](O)(CO)[C@H]2O)[C@H]1O [PLATYCODIN D2] | 9.6 | 5.7 | 3.5 | 5.2 |  |  |  | 
10 | C[C@@H]1O[C@@H](O[C@H]2[C@H](OC(=O)[C@]34CCC(C)(C)C[C@H]3C3=CC[C@@H]5[C@@]6(C)C[C@H](O)[C@H](O[C@@H]7O[C@H](CO)[C@@H](O)[C@H](O[C@@H]8O[C@H](CO)[C@@H](O)[C@H](O)[C@H]8O)[C@H]7O)C(CO)(CO)[C@@H]6CC[C@@]5(C)[C@]3(C)C[C@H]4O)OC[C@H](O)[C@@H]2O)[C@H](O)[C@H](O)[C@H]1O[C@@H]1OC[C@@H](O)[C@H](O)[C@H]1O |  |  |  |  | Active | Active | Active | Active
11 | COc1cc([C@@H]2c3cc4c(cc3[C@@H](O[C@@H]3O[C@@H]5CO[C@@H](C)O[C@H]5[C@H](O)[C@H]3O)[C@H]3COC(=O)[C@H]23)OCO4)cc(OC)c1O [ETOPOSIDE] | 1.6 | > 10 | 0.3 | > 10 |  |  |  | 
12 | C[C@@H]1O[C@@H](O[C@H]2[C@H](OC(=O)[C@]34CCC(C)(C)C[C@H]3C3=CC[C@@H]5[C@@]6(C)C[C@H](O)[C@H](O[C@@H]7O[C@H](CO)[C@@H](O)[C@H](O)[C@H]7O)C(CO)(CO)[C@@H]6CC[C@@]5(C)[C@]3(C)C[C@H]4O)OC[C@H](O)[C@@H]2O)[C@H](O)[C@H](O)[C@H]1O[C@@H]1OC[C@@H](O)[C@H](O[C@@H]2OC[C@](O)(CO)[C@H]2O)[C@H]1O [PLATYCODIN D] | 5.7 | 7.9 | 3.9 | > 10 |  |  |  | 

From ChEMBL document CHEMBL1641387, “Antiproliferative effects of saponins from the roots of Platycodon grandiflorum on cultured human tumor cells” (J Nat Prod, 2010)
